Test results as given in ChEMBL document CHEMBL1124143, “Nonisomerizable analogues of (Z)- and (E)-4-hydroxytamoxifen. Synthesis and endocrinological properties of substituted diphenylbenzocycloheptenes” (1988).
One block for each molecule: values may come before it.

Key:
[1] = molecular target: T1, Estrogen receptor (Rattus norvegicus) (UniProt P06211+Q62986); test: In vivo uterotrophic effect in estradiol stimulated immature rats; assay type: functional, organism-based
In short: (§1)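 Immature female Sprague-Dawley rats got daily subcutaneous injections of compound in 0.1 mL peanut oil for 3 days and were killed on day 4. Read-out was uterine weight (mg).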

[2] = molecular target: Estrogen receptor (Homo sapiens) (UniProt Q92731+P03372); test: Inhibition of [3H]estradiol binding to Estrogen receptor of MCF-7 cell lysate […]; assay type: cell-based
MCF7 [3] = test: Inhibition of MCF-7 human mammary tumor cell proliferation at 1*10e-8M; assay type: functional
In short: (§2)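 MCF-7 cells were plated at 5000 cells/mL. […] Cell number was read as colour intensity at 540 nm. Values are means of optical density from four separate cultures, […]. Statistics were one-way ANOVA with Newman-Keuls test.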

MCF7 [4] = test: Inhibition of MCF-7 human mammary tumor cell proliferation 1*10e-7 M; assay type: functional; in short: as §2
MCF7 [5] = test: Inhibition of 1*10e-7 M estradiol induced proliferation of MCF-7 human mammary tumor cells at 1*10e-6 M; assay type: functional; in short: as §2
MCF7 [6] = test: (§3) Inhibition of 1*10e-8M estradiol induced proliferation of MCF-7 human mammary tumor cells; assay type: functional; in short: as §2
MCF7 [7] = test: Inhibition of 1*10e-8M estradiol induced proliferation of MCF-7 human mammary tumor cells at 1*10e-7 M; assay type: functional; in short: as §2
MCF7 [8] = test: as §3; assay type: functional; in short: as §2; remark: listed apart in the source
MCF7 [9] = test: Inhibition of MCF-7 human mammary tumor cell proliferation; assay type: functional; in short: as §2
MCF7 [10] = test: Inhibition of MCF-7 human mammary tumor cell proliferation at 1*10e-6 M; assay type: functional; in short: as §2
[11] = molecular target: T1, Estrogen receptor (Rattus norvegicus); test: In vivo anti-uterotrophic effect in 0.2 ug estradiol benzoate stimulated immature rats at 10 ug; assay type: functional, organism-based; in short: as §1
[12] = molecular target: T1, Estrogen receptor (Rattus norvegicus); test: In vivo anti-uterotrophic effect in 0.2 ug estradiol benzoate stimulated immature rats at 20 ug; assay type: functional, organism-based; in short: as §1
[13] = molecular target: T1, Estrogen receptor (Rattus norvegicus); test: In vivo anti-uterotrophic effect in 0.2 ug estradiol benzoate stimulated immature rats at 5 ug; assay type: functional, organism-based; in short: as §1
[14] = molecular target: T1, Estrogen receptor (Rattus norvegicus); test: In vivo anti-uterotrophic effect in 0.2 ug estradiol benzoate stimulated immature rats at 12.5 ug; assay type: functional, organism-based; in short: as §1
[15] = molecular target: T1, Estrogen receptor (Rattus norvegicus); test: In vivo anti-uterotrophic effect in 0.2 ug estradiol benzoate stimulated immature rats at 25 ug; assay type: functional, organism-based; in short: as §1
[16] = molecular target: T1, Estrogen receptor (Rattus norvegicus); test: In vivo anti-uterotrophic effect in 0.2 ug estradiol benzoate stimulated immature rats at 50 ug; assay type: functional, organism-based; in short: as §1
MCF7 [17] = test: Inhibition of 1*10e-7 M estradiol induced proliferation of MCF-7 human mammary tumor cells at 1*10e-7 M; assay type: functional; in short: as §2
MCF7 [18] = test: Inhibition of 1*10e-7 M estradiol induced proliferation of MCF-7 human mammary tumor cells at 1*10e-8M; assay type: functional; in short: as §2
MCF7 [19] = test: Inhibition of MCF-7 human mammary tumor cell proliferation at 1*10e-7 M; assay type: functional; in short: as §2

Uterine weight [1]: 108
SMILES: C[C@]12CC[C@@H]3c4ccc(OC(=O)c5ccccc5)cc4CC[C@H]3[C@@H]1CC[C@@H]2O

relative binding affinity (RBA) [2]: 1.5
Uterine weight [11]: 72
Uterine weight [12]: 71
Uterine weight [13]: 75
SMILES: CN(C)CCOc1ccc(C2=C(c3ccccc3)CCCc3cc(O)ccc32)cc1
Optical density (MCF7 [3]): 0.126
Optical density (MCF7 [4]): 0.066
Optical density (MCF7 [5]): 0.068
Optical density (MCF7 [6]): 0.727
Optical density (MCF7 [7]): 0.147
Optical density (MCF7 [8]): 0.52
Optical density (MCF7 [9]): 0.417
Optical density (MCF7 [10]): 0.083

Uterine weight [14]: 92
Uterine weight [15]: 75
Uterine weight [16]: 77
SMILES: CN(C)CCOc1ccc(C2=C(c3ccccc3)CCCc3ccccc32)cc1

SMILES: CN(C)CCOc1ccc2c(c1)CCCC(c1ccccc1)=C2c1ccc(O)cc1
Optical density (MCF7 [3]): 0.44
Optical density (MCF7 [5]): 0.363
Optical density (MCF7 [17]): 0.566
Optical density (MCF7 [18]): 0.659
Optical density (MCF7 [6]): 0.707
Optical density (MCF7 [19]): 0.328
Optical density (MCF7 [9]): 0.337
Optical density (MCF7 [10]): 0.162
